Tests used:
[1] = test system: Leishmania donovani; assay: Antileishmanial activity against Leishmania donovani promastigotes assessed as parasite growth inhibition incubated for 72 hrs by alamar blue staining based assay; format: functional, organism-based
How it was run: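 L. donovani S1 Sudan strain promastigotes were grown at 26 °C in RPMI-1640 (no bicarbonate or pyruvate) with 10% FBS. Compound dilutions were added to cultures at 2 × 10⁶ cells per mL, at final 40, 8 and 1.6 μg mL⁻¹ (footnote: at least six concentrations, each in duplicate). Incubation was 72 h at 26 °C, with Alamar blue read-out. IC50 came from non-linear logistic regression. Experiments were run in triplicate.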

[2] = test system: Plasmodium falciparum; assay: Antimalarial activity against chloroquine-sensitive Plasmodium falciparum D6 assessed as parasite growth inhibition incubated for 48 hrs by LDH assay; format: functional, organism-based; details: D6, 48 h
How it was run: (§1)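 Asynchronous P. falciparum cultures (2% hematocrit, 2% parasitemia) were exposed to DMSO-dissolved compound dilutions in RPMI-1640. They were held at 37 °C for 48 h in a humidified chamber under 90% N2/5% CO2/5% O2. Growth was read as pLDH activity with Malstat reagent, with medium, RBC and DMSO controls. IC50 came from non-linear logistic dose-response regression, in triplicate.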

[3] = Selectivity index, ratio of IC50 for African green monkey Vero cells to IC50 for Plasmodium falciparum D6; format: toxicity, cell-based; details: read-out: Ratio IC50
How it was run: (§2)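 SI = Vero IC50 (Neutral Red, 48 h) divided by P. falciparum IC50. Parasite IC50 was from asynchronous D6 or W2 cultures (2% hematocrit, 2% parasitemia), with DMSO-dissolved compounds diluted in RPMI-1640. Incubation was 48 h at 37 °C under 90% N₂/5% CO₂/5% O₂, with growth read by pLDH activity (Malstat). Chloroquine and artemisinin were positive controls.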

[4] = test system: Plasmodium falciparum; assay: Antimalarial activity against chloroquine-resistant Plasmodium falciparum W2 assessed as parasite growth inhibition incubated for 48 hrs by LDH assay; format: functional, organism-based; details: W2, 48 h; how it was run: as §1
[5] = Selectivity index, ratio of IC50 for African green monkey Vero cells to IC50 for Plasmodium falciparum W2; format: toxicity, cell-based; details: read-out: Ratio IC50; how it was run: as §2
[6] = Cytotoxicity against African green monkey Vero cells incubated for 48 hrs by Neutral Red assay; format: toxicity, cell-based, Chlorocebus sabaeus
How it was run: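 Vero cells were maintained in RPMI with 10% heat-inactivated FCS, 0.15% NaHCO₃ and penicillin/streptomycin at 37 °C under 5% CO₂. Confluent monolayers were exposed to various concentrations up to a maximum of 4.75 μg mL⁻¹ for 48 h at 37 °C. Viability was read by Neutral Red uptake, with DMSO as negative control. IC50 was taken from the concentration–response curve.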

[7] = test system: Plasmodium falciparum; assay: Antiparasitic activity against chloroquine-resistant Plasmodium falciparum W2 infected in red blood cells assessed as inhibition of parasite growth by HRP2 assay; format: functional, organism-based, Red blood cell; details: W2, Erythrocyte

c1ccc(Cn2cc(-c3ccccc3)nn2)cc1
IC50 [1]: 85 µM

CC(C)=CCC/C(C)=C/CC/C(C)=C/Cn1cc(CCO)nn1
IC50 [1]: 63 µM

CC(C)=CCC/C(C)=C/CC/C(C)=C/Cn1cc(C(C)O)nn1 (stereo not drawn)
IC50 [1]: 56.7 µM

CCCCCCCCCCc1cn(Cc2ccccc2)nn1
IC50 [2]: 11 µM
selectivity ratio [3]: > 1.44
IC50 [4]: 10.7 µM
selectivity ratio [5]: > 1.48
IC50 at 48 h [6]: > 15.9 µM

O=C(O)c1cn(Cc2ccccc2)nn1
IC50 [1]: 18.7 µM

CCCCCCCCCCn1cc(C(=O)OC)nn1
IC50 [2]: 11.2 µM
selectivity ratio [3]: > 1.58
IC50 [4]: 6.73 µM
selectivity ratio [5]: > 2.64
IC50 at 48 h [6]: > 17.8 µM
IC50 [1]: 78.5 µM

CC(C)=CCC/C(C)=C/CC/C(C)=C/Cn1cc(C(C)(C)O)nn1
IC50 [2]: 2.35 µM
selectivity ratio [3]: > 6.09
IC50 [4]: 1.99 µM
selectivity ratio [5]: > 7.2
IC50 at 48 h [6]: > 14.3 µM
IC50 [1]: 48.3 µM

CC(C)=CCC/C(C)=C/CC/C(C)=C/Cn1cc(CO)nn1
IC50 [1]: 56 µM

C(=C\c1ccccc1)/Cn1cc(-c2ccccc2)nn1
IC50 [2]: 11.5 µM
selectivity ratio [3]: > 1.58
IC50 [4]: 13 µM
selectivity ratio [5]: > 1.4
IC50 at 48 h [6]: > 18.2 µM

CCCc1cn(C/C=C/c2ccccc2)nn1
IC50 [2]: 20.9 µM
selectivity ratio [3]: < 1
IC50 [4]: 22 µM
selectivity ratio [5]: < 1
IC50 at 48 h [6]: > 20.9 µM

CCCCCCCCc1cn(C/C=C/c2ccccc2)nn1
IC50 [2]: 10.8 µM
selectivity ratio [3]: > 1.48
IC50 [4]: 10.1 µM
selectivity ratio [5]: > 1.58
IC50 at 48 h [6]: > 16 µM

C[C@@H]1CC[C@H]2[C@@H](C)C(=O)O[C@@H]3O[C@@]4(C)CC[C@@H]1[C@]32OO4 [ARTEMISININ]
selectivity ratio [3]: > 179
selectivity ratio [5]: > 179

COC(=O)c1cn(Cc2ccccc2)nn1
IC50 [1]: 92.1 µM

c1ccc(CCCn2cc(-c3ccccc3)nn2)cc1
IC50 [1]: 68.4 µM

CC(C)=CCC/C(C)=C/CC/C(C)=C\Cn1cc(C(C)O)nn1 (stereo not drawn)
IC50 [1]: 59.9 µM

CC(C)=CCC/C(C)=C/CC/C(C)=C\Cn1cc(C(C)(C)O)nn1
IC50 [1]: 63.4 µM

CCCCCc1cn(CCCc2ccccc2)nn1
IC50 [2]: 16.3 µM
selectivity ratio [3]: > 1.13
IC50 [4]: 10.9 µM
selectivity ratio [5]: > 1.7
IC50 at 48 h [6]: > 18.5 µM

CCCc1cn(CCCc2ccccc2)nn1
IC50 [2]: 15.3 µM
selectivity ratio [3]: > 1.36
IC50 [4]: 11.3 µM
selectivity ratio [5]: > 1.83
IC50 at 48 h [6]: > 20.7 µM

COC(=O)c1cn(CC=C(C)C)nn1
IC50 [2]: 24.3 µM
selectivity ratio [3]: > 1
IC50 [4]: 23.1 µM
selectivity ratio [5]: 1.06
IC50 at 48 h [6]: > 24.3 µM

CC(C)=CCC/C(C)=C/CC/C(C)=C\Cn1cc(CO)nn1
IC50 [1]: 59.3 µM

CCOC(=O)Cn1cc(C(=O)OC)nn1
IC50 [2]: 12.3 µM
selectivity ratio [3]: > 1.7
IC50 [4]: 12.3 µM
selectivity ratio [5]: > 1.7
IC50 at 48 h [6]: > 20.9 µM

CCCCCc1cn(C/C=C(\C)CC/C=C(\C)CCC=C(C)C)nn1
IC50 [2]: 3.49 µM
selectivity ratio [3]: > 3.96
IC50 [4]: 6.69 µM
selectivity ratio [5]: > 2.07
IC50 at 48 h [6]: > 13.8 µM

CCCCCCCCc1cn(Cc2ccccc2)nn1
IC50 [1]: 22.1 µM

CCCCCc1cn(C/C=C/c2ccccc2)nn1
IC50 [1]: 74.4 µM

CC(C)=CCC/C(C)=C/CC/C(C)=C\Cn1cc(CCO)nn1
IC50 [2]: 2.74 µM
selectivity ratio [3]: > 5.46
IC50 [4]: 2.05 µM
selectivity ratio [5]: > 7.31
IC50 at 48 h [6]: > 15 µM
IC50 [1]: 63 µM

O=Cn1cc(-c2ccnc3cc(Cl)ccc23)nn1
IC50 [7]: 1.4 µM

CCCCCCCCn1cc(CO)nn1
IC50 [2]: 13.3 µM
selectivity ratio [3]: > 1.7
IC50 [4]: 6.63 µM
selectivity ratio [5]: > 3.39
IC50 at 48 h [6]: > 22.5 µM
